Assay results from ChEMBL document CHEMBL1123812, “Pyrroloisoquinoline antidepressants. 2. In-depth exploration of structure-activity relationships” (J Med Chem, 1987).
Blank lines part the entries; values can stand above or below the compound they belong to. Active and inactive are the calls of the source.

What was measured:
Mus musculus [1] = species on record: Mus musculus; test: Gross behavioral effects ascertained in mice; D indicates significant depressant properties.; type: functional, organism-based
Procedure, shortened: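 Male Swiss Webster albino mice, 18–24 g, three per dose, given ip 1, 3, 10, 30, 100 and 300 mg/kg. Gross behaviour observed and held 4 days. Estimated LD50 range from lethality count on day 4. Scored as weak stimulant/depressant, significant stimulant, significant depressant or overt convulsant.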

Rattus norvegicus [2] = species on record: Rattus norvegicus; test: Ability to inhibit the uptake of tritiated serotonin(5-HT) %inhibition; type: functional
Procedure, shortened: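 Rat brain synaptosomes (male Wistar P2 fraction) from hypothalamus (NE), striatum (DA) or cerebral cortex (5-HT), in Tris or HEPES Krebs-type medium with nialamide, pH 7.4. Preincubation 10 min at 37 °C with compound. Then [3H]NE 100–300 nM, [3H]DA 50–300 nM or [3H]5-HT 100–200 nM added for 3 min (DA) or 6–10 min (NE, 5-HT). Blanks kept on ice. Filtration and scintillation counting. Percent inhibition at 0.100 μM when weak.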

Mus musculus [3] = test: Ability to antagonise intraperitoneal dose; inactive (<10% antagonism) at 30 mg/kg is represented as I-30.; type: functional, organism-based; set-up: dose 30 mg/kg
Procedure, shortened: (§1)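 Nonfasted male Swiss Webster mice, 18–24 g, ten per dose level and in saline controls. Test compound given ip 30 min before tetrabenazine 32 mg/kg ip; dose expressed as free base. Motor activity and ptosis scored. Control response ≤90% corrected by Abbott's formula.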

Mus musculus [4] = test: (§2) Ability to antagonise intraperitoneal dose; inactive (<10% antagonism) at 30 mgjkg is represented as I-30.; type: functional, organism-based; procedure, shortened: as §1
[5] = molecular target: Norepinephrine transporter (Rattus norvegicus) (UniProt Q9WTR4); test: Ability to inhibit the uptake of [3H]norepinephrine (NE) 0.1 uM concentration at rat brain synaptosomes; type: functional, subcellular
Procedure, shortened: (§3)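 Male Wistar rat brain synaptosomes (P2 fraction): hypothalamus for NE, striatum for DA, cerebral cortex for 5-HT. Buffer is Tris- or HEPES-buffered salt medium with glucose, ascorbate and nialamide, pH 7.4 at 37 °C. Preincubated 10 min at 37 °C with compound. Uptake started with [3H]NE 100–300 nM, [3H]DA 50–300 nM or [3H]5-HT 100–200 nM, incubated 3 min (DA) or 6–10 min (NE, 5-HT). Blanks held on ice. Filtered, counted by scintillation.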

Mus musculus [6] = species on record: Mus musculus; test: Gross behavioral effects ascertained in mice; W indicates weak stimulant or depressant activity of little significance.; type: functional, organism-based
Procedure, shortened: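 Male Swiss Webster mice, 18–24 g, three per dose, given ip doses of 1, 3, 10, 30, 100 and 300 mg/kg. Observed for gross behavior and held for 4 days. Scored as weak (W), stimulant (S), depressant (D) or convulsant (C).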

Rattus norvegicus [7] = species on record: Rattus norvegicus; test: Ability to inhibit the uptake of tritiated dopamine (DA) 0.1 uM concentration; type: functional; procedure, shortened: as §3
[8] = molecular target: Sodium-dependent serotonin transporter (Rattus norvegicus) (UniProt P31652); test: Ability to inhibit the uptake of [3H]- serotonin(5-HT) 0.1 uM concentration at rat brain synaptosomes; type: functional, subcellular; procedure, shortened: as §3
[9] = molecular target: Norepinephrine transporter (Rattus norvegicus, UniProt Q9WTR4); test: Inhibition of uptake of tritiated norepinephrine (NE) in rat synaptosomes; type: subcellular, Brain
[10] = molecular target: Sodium-dependent dopamine transporter (Rattus norvegicus, UniProt P23977); test: Inhibition of the uptake of tritiated dopamine (DA) in rat synaptosomes; type: subcellular, Brain
[11] = molecular target: Serotonin 2 (5-HT2) receptor (Rattus norvegicus, UniProt P30994+P08909+P14842); test: (§4) Binding affinity towards 5-hydroxytryptamine 2 receptor at 1.0 uM concentration; type: protein assay
Mus musculus [12] = species on record: Mus musculus; test: Antagonism of tetrabenazine (TBZ)-induced depression measured in mice by motor activity; type: functional; settings: Mus musculus; read-out: ED50; procedure, shortened: as §1
Mus musculus [13] = species on record: Mus musculus; test: Antagonism of tetrabenazine (TBZ)-induced depression in mice measured for ptosis; type: functional; settings: Mus musculus; read-out: ED50; procedure, shortened: as §1
Mus musculus [14] = test: Ability to antagonise tetrabenazine (TBZ)-induced depression measured in mice for ptosis by 10 mg/kg i.p. dose; inactive (<10% antagonism) at 30 mgjkg is represented as I-30.; type: functional, organism-based; set-up: dose 10 mg/kg
Procedure, shortened: (§5)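 Swiss Webster male albino mice, nonfasted, 18–24 g, 10 per dose and in saline control. Compound given ip 30 min before TBZ 32 mg/kg ip. Motor activity and ptosis scored. Response corrected by Abbott's formula when control response was 90% or less. Doses expressed as free base.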

Rattus norvegicus [15] = test: Ability to inhibit the uptake of tritiated serotonin(5-HT) at 0.1 mg/kg concentration; type: functional
Mus musculus [16] = test: as §2; type: functional, organism-based; procedure, shortened: as §5; remark: listed apart in the source
Rattus norvegicus [17] = species on record: Rattus norvegicus; test: Ability to inhibit the uptake of tritiated norepinephrine (NE); type: functional; procedure, shortened: as §3
[18] = molecular target: Serotonin 2 (5-HT2) receptor (Rattus norvegicus) (UniProt P30994+P08909+P14842); test: as §4; type: protein assay
Procedure, shortened: (§6)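 Rat brain crude synaptic membranes in 20 mM NaHEPES pH 7.5. Ligands: α1 cortex […] 0.4 nM, nonspecific with (-)-NE 100 μM, 30 min at 25 °C. […] D2 striatum [3H]spiperone 0.05 nM with (+)-butaclamol 1 μM, 45 min at 37 °C. S1 cortex [3H]5-HT 1 nM plus glutathione and MgCl2, with 5-HT 10 μM, 20 min at 37 °C. […] Samples filtered on GF/B and counted.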

[19] = molecular target: Sodium-dependent dopamine transporter (Rattus norvegicus) (UniProt P23977); test: Inhibition of tritiated dopamine (DA) uptake at 0.1 uM concentration; type: functional; procedure, shortened: as §3
[20] = molecular target: D(2) dopamine receptor (Rattus norvegicus) (UniProt P61169); test: Binding affinity towards dopamine receptor D2 at 1.0 uM concentration; procedure, shortened: as §6
[21] = molecular target: Sodium-dependent serotonin transporter (Rattus norvegicus) (UniProt P31652); test: Inhibition of tritiated serotonin(5-HT) uptake at 0.1 uM concentration; type: functional; procedure, shortened: as §3
[22] = molecular target: Serotonin 1 (5-HT1) receptor (Rattus norvegicus) (UniProt P28564+P30940+P19327+P28565); test: Binding affinity towards serotonin S1 receptor at 1.0 uM; type: protein assay; procedure, shortened: as §6
Rattus norvegicus [23] = species on record: Rattus norvegicus; test: Ability to inhibit the uptake of tritiated norepinephrine (NE) at 0.1 uM concentration; type: functional; procedure, shortened: as §3
Rattus norvegicus [24] = species on record: Rattus norvegicus; test: Ability to inhibit the uptake of tritiated serotonin(5-HT) at 1 uM concentration; type: functional
Procedure, shortened: (§7)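 Rat synaptosomal uptake as above: striatal P2 for [3H]DA (50–300 nM, 3 min) and cortical P2 for [3H]5-HT (100–200 nM, 6 min). 37 °C after 10-min preincubation with compound. […] Blanks incubated in ice water. Filter-retained tritium counted by liquid scintillation.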

Rattus norvegicus [25] = species on record: Rattus norvegicus; test: Ability to inhibit the uptake of tritiated dopamine (DA) at 1 uM concentration; type: functional; procedure, shortened: as §7

Chain of Sodium-dependent serotonin transporter (Rattus norvegicus) (P31652 whole entry): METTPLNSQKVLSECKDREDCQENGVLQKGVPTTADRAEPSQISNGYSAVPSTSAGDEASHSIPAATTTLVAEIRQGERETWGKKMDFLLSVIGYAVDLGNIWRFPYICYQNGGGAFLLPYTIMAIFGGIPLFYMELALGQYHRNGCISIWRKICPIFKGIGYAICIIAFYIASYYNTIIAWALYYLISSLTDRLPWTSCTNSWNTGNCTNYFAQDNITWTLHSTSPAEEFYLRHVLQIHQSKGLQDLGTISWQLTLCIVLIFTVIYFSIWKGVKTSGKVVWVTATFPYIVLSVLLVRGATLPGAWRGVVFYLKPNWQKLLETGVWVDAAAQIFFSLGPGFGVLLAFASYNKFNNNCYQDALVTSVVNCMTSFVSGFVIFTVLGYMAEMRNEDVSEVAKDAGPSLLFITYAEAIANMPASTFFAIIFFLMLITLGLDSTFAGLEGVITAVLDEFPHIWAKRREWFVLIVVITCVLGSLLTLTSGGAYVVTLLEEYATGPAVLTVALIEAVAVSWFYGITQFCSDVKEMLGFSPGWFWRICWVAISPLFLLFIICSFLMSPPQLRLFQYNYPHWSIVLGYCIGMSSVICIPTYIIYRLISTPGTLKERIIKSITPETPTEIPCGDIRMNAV
Chain of Sodium-dependent dopamine transporter (P23977 whole entry): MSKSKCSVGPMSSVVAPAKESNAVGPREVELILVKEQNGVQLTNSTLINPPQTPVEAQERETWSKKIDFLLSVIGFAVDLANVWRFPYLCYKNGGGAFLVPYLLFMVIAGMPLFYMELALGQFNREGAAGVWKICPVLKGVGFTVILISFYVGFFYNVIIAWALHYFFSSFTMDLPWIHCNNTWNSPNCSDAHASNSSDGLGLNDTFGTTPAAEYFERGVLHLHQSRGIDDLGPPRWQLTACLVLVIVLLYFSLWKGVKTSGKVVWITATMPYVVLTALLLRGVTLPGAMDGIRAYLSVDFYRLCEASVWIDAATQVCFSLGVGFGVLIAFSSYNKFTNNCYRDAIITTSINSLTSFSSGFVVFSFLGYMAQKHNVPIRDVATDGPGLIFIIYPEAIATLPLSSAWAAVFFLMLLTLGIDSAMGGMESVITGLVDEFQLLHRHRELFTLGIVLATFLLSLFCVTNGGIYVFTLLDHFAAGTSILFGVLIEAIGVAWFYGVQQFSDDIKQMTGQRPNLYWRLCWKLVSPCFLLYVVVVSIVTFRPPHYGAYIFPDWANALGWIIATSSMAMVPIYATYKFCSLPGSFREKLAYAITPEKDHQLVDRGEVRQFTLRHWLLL
Chain of Sodium-dependent dopamine transporter (Rattus norvegicus) (P23977 whole entry): as above
Chain of Norepinephrine transporter (Rattus norvegicus) (Q9WTR4 as listed by the source): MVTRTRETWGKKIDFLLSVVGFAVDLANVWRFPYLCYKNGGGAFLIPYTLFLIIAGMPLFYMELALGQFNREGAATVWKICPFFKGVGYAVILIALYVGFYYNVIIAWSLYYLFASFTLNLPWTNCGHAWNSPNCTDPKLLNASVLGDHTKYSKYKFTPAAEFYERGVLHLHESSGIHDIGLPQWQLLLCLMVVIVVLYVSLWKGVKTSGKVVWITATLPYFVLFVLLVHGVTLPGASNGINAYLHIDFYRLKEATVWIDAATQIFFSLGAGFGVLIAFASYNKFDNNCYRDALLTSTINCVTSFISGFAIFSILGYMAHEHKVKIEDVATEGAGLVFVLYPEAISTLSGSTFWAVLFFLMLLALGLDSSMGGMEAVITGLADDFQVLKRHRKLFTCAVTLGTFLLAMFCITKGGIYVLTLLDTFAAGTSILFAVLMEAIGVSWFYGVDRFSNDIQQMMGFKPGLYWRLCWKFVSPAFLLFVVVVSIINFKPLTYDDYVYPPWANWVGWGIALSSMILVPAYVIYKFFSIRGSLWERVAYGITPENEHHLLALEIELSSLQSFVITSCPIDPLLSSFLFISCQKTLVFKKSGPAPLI
Chain of Norepinephrine transporter (Q9WTR4 whole entry): as the sequence (Q9WTR4 as listed by the source) above
Chain of D(2) dopamine receptor (Rattus norvegicus) (P61169 whole entry): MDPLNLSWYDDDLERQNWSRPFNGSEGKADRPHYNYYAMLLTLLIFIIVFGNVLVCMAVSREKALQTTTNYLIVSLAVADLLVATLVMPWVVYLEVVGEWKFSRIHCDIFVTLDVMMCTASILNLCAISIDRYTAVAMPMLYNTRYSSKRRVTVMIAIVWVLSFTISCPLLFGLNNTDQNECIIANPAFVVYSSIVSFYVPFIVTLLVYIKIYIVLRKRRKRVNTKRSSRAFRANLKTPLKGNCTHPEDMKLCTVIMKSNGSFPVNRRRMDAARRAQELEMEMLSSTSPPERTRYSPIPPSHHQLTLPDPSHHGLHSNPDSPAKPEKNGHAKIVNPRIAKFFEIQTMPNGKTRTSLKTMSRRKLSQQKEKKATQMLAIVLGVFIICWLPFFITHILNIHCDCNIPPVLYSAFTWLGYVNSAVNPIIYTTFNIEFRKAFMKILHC
Chain of Serotonin 2 (5-HT2) receptor (Rattus norvegicus) (P08909 whole entry, looked up): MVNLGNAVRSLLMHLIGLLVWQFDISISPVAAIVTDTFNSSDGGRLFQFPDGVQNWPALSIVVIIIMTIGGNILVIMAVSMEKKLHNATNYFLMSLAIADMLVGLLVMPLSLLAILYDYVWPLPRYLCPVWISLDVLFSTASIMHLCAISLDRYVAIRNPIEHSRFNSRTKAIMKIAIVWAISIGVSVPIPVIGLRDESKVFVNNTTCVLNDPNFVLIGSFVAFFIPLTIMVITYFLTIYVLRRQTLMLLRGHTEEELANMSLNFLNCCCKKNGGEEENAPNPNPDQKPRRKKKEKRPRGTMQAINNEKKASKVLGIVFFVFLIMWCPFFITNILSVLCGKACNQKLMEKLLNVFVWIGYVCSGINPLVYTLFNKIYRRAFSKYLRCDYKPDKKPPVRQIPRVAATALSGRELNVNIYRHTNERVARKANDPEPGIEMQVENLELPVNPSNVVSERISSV
Chain of Serotonin 2 (5-HT2) receptor (Rattus norvegicus) (P14842 whole entry, looked up): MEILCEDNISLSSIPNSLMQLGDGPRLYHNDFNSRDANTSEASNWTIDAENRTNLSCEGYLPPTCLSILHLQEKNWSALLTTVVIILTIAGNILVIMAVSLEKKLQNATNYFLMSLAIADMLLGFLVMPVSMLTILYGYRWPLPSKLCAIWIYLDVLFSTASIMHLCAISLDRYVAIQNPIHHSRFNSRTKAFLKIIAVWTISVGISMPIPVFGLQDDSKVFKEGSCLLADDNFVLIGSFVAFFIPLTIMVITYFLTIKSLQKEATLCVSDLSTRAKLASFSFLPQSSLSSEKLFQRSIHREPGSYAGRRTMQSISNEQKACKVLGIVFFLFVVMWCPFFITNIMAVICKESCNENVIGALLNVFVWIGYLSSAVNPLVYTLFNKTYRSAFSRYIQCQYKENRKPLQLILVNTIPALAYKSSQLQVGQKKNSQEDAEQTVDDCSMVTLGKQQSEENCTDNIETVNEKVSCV
Chain of Serotonin 2 (5-HT2) receptor (Rattus norvegicus) (P30994 whole entry, looked up): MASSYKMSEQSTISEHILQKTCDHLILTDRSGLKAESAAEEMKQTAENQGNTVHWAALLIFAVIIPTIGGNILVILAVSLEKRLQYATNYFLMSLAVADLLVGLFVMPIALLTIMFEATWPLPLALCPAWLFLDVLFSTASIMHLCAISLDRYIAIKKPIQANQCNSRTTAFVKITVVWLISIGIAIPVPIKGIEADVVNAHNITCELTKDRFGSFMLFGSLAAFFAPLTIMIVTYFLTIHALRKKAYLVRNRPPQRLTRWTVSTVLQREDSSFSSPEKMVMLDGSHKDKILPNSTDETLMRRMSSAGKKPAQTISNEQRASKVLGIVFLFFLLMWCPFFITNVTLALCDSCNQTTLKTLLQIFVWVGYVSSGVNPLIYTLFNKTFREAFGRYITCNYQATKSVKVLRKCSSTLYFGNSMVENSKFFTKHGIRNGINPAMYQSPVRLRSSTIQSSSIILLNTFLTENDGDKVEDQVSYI

Compound: Br.c1csc([C@@H]2CN3CCC[C@H]3c3ccsc32)c1
behavior (Mus musculus [1]): Significant depressant
Inhibition (Rattus norvegicus [2]): 2%
ED50 (Mus musculus [3]): inactive
ED50 (Mus musculus [4]): inactive

inhibition [5]: 27%
Ki (Rattus norvegicus [7]): 1000 nM
inhibition [8]: 11%
Compound: c1ccc([C@@H]2CN3CCCC[C@H]3c3ccccc32)cc1
behavior (Mus musculus [6]): Weak

Ki [9]: 41.3 nM
Ki [10]: 9.8 nM
Ki [11]: 54 nM
Compound: O=C(Nc1ccccc1)Nc1ccc([C@@H]2CN3CCC[C@H]3c3ccccc32)cc1
ED50 (Mus musculus [12]): > 60 mg/kg
ED50 (Mus musculus [13]): 10 mg/kg

Compound: c1ccc([C@@H]2CN3CCC[C@H]3c3ccsc32)cc1
behavior (Mus musculus [1]): Significant depressant
ED50 (Mus musculus [14]): inactive
inhibition in vivo at 0.1 mg/kg (Rattus norvegicus [15]): 28%
ED50 (Mus musculus [16]): inactive

Ki (Rattus norvegicus [17]): ~100 nM
inhibition [18]: 5%
inhibition [19]: 38%
inhibition [20]: 48%
inhibition [21]: 21%
inhibition [22]: -9%
Compound: Br.Fc1ccc([C@@H]2CN3CCC[C@H]3c3cc(F)ccc32)cc1
behavior (Mus musculus [6]): Partial stimulant
ED50 (Mus musculus [12]): > 60 mg/kg
ED50 (Mus musculus [13]): 1.6 mg/kg

Compound: Clc1ccc([C@@H]2CN3CCC[C@H]3c3ccccc32)c(Cl)c1
Inhibition (Rattus norvegicus [23]): 31%
Inhibition (Rattus norvegicus [24]): 52%
Inhibition (Rattus norvegicus [25]): 34%
